Measurements from ChEMBL document CHEMBL4706680, “Small-Molecule HSP27 Inhibitor Abolishes Androgen Receptors in Glioblastoma” (J Med Chem, 2021).
Activity calls are given as the source filed them. The calls are words filed in the database; no cut-off is given here.

Assays:
[1] = Toxicity in CD1 mouse assessed as effect on MCV count at 80 mg/kg/day, ip administered thrice weekly by hematology analyzer; format: organism-based; settings: in vivo, 72 h, time 3 day
In short: (§1)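 Male CD-1 mice, four per group, given 80 mg/kg in PBS IP three times weekly; vehicle DMSO. Mice were euthanized when toxicity signs appeared, otherwise at day 10. Body weight was recorded at first and last dosing days. Non-fasted cardiac blood was taken after euthanasia for an automated hematology analyzer.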

[2] = system: U-87 MG; experiment: Antiproliferative activity against human U87 cells assessed as reduction in cell viability incubated for 48 hrs by MTT assay; format: functional, cell-based, U-87MG ATCC
In short: (§2)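 MTT assay; 3000 cells/well in RPMI 1640 or DMEM with 10% FBS, seeded 24 h, then exposed 48 h to a range of concentrations in DMSO (final ≤0.1%); vehicle controls. MTT 1 mg/mL for 2 h at 37 °C, dye dissolved in DMSO, absorbance 570 nm; eight replicates; IC50 by nonlinear regression.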

[3] = Toxicity in CD1 mouse assessed as effect on lymphocyte at 80 mg/kg/day, ip administered thrice weekly by hematology analyzer; format: organism-based; settings: in vivo, 72 h, time 3 day; in short: as §1
[4] = Toxicity in CD1 mouse assessed as induction of dehydration at 80 mg/kg/day, ip administered thrice weekly and observed at day 5 to 7; format: organism-based; settings: in vivo, 72 h, time 3 day; in short: as §1
[5] = system: U-251; experiment: Antiproliferative activity against human U-251 cells assessed as reduction in cell viability incubated for 48 hrs by MTT assay; format: functional, cell-based; settings: U-251, 48 h; in short: as §2
[6] = Toxicity in CD1 mouse assessed as effect on RBC count at 80 mg/kg/day, ip administered thrice weekly by hematology analyzer; format: organism-based; settings: in vivo, 72 h, time 3 day; in short: as §1
[7] = Toxicity in CD1 mouse assessed as effect on MCHC count at 80 mg/kg/day, ip administered thrice weekly by hematology analyzer; format: organism-based; settings: in vivo, 72 h, time 3 day; in short: as §1
[8] = system: T98G; experiment: Antiproliferative activity against human T98G cells overexpressing AR assessed as reduction in cell viability incubated for 48 hrs by MTT assay; format: functional, cell-based; in short: as §2
[9] = Toxicity in CD1 mouse assessed as effect on WBC count at 80 mg/kg/day, ip administered thrice weekly by hematology analyzer; format: organism-based; settings: in vivo, 72 h, time 3 day; in short: as §1
[10] = Toxicity in CD1 mouse assessed as effect on hemoglobin count at 80 mg/kg/day, ip administered thrice weekly by hematology analyzer; format: organism-based; settings: in vivo, 72 h, time 3 day; in short: as §1
[11] = Toxicity in CD1 mouse assessed as reduction in food consumption at 80 mg/kg/day, ip administered thrice weekly and observed at day 5 to 7; format: organism-based; settings: in vivo, 72 h, time 3 day; in short: as §1
[12] = Toxicity in CD1 mouse assessed as effect on neutrophils count at 80 mg/kg/day, ip administered thrice weekly by hematology analyzer; format: organism-based; settings: in vivo, 72 h, time 3 day; in short: as §1
[13] = Toxicity in CD1 mouse assessed as effect on basophil count at 80 mg/kg/day, ip administered thrice weekly by hematology analyzer; format: organism-based; settings: in vivo, 72 h, time 3 day; in short: as §1
[14] = Toxicity in CD1 mouse assessed as decrease in body weight at 80 mg/kg/day, ip administered thrice weekly and observed at day 5 to 7; format: organism-based; settings: in vivo, 72 h, time 3 day; in short: as §1
[15] = Toxicity in CD1 mouse assessed as effect on hematocrit count at 80 mg/kg/day, ip administered thrice weekly by hematology analyzer; format: organism-based; settings: in vivo, 72 h, time 3 day; in short: as §1
[16] = Toxicity in CD1 mouse assessed as effect on monocytes at 80 mg/kg/day, ip administered thrice weekly by hematology analyzer; format: organism-based; settings: in vivo, 72 h, time 3 day; in short: as §1
[17] = Toxicity in CD1 mouse assessed as effect on PLT at 80 mg/kg/day, ip administered thrice weekly by hematology analyzer; format: organism-based; settings: in vivo, 72 h, time 3 day; in short: as §1
[18] = Toxicity in CD1 mouse assessed as effect on eosinophil count at 80 mg/kg/day, ip administered thrice weekly by hematology analyzer; format: organism-based; settings: in vivo, 72 h, time 3 day; in short: as §1
[19] = Toxicity in CD1 mouse assessed as effect on MPV at 80 mg/kg/day, ip administered thrice weekly by hematology analyzer; format: organism-based; settings: in vivo, 72 h, time 3 day; in short: as §1
[20] = Toxicity in CD1 mouse assessed as effect on MCH count at 80 mg/kg/day, ip administered thrice weekly by hematology analyzer; format: organism-based; settings: in vivo, 72 h, time 3 day; in short: as §1
[21] = system: A 172; experiment: Antiproliferative activity against human A 172 cells assessed as reduction in cell viability incubated for 48 hrs by MTT assay; format: functional, cell-based; settings: A 172, 48 h; in short: as §2
[22] = Toxicity in CD1 mouse assessed as effect on RDW-CV at 80 mg/kg/day, ip administered thrice weekly by hematology analyzer; format: organism-based; settings: in vivo, 72 h, time 3 day; in short: as §1
[23] = Dissociation constant, pKa of the compound; format: physicochemical
[24] = Toxicity in CD1 mouse assessed as decrease in body weight at 80 mg/kg/day, ip administered thrice weekly and measured at day 10; format: organism-based; settings: in vivo, 72 h, time 3 day; in short: as §1
[25] = Toxicity in CD1 mouse assessed as acute pain at 80 mg/kg/day, ip administered thrice weekly and measured at day 10; format: organism-based; settings: in vivo, 72 h, time 3 day; in short: as §1
[26] = target: Heat shock protein beta-1 (Homo sapiens) (UniProt P04792); settings: T98G, dose 10.0 nM, time 12.0 hrs
Chain of Heat shock protein beta-1 (Homo sapiens) (P04792 whole entry): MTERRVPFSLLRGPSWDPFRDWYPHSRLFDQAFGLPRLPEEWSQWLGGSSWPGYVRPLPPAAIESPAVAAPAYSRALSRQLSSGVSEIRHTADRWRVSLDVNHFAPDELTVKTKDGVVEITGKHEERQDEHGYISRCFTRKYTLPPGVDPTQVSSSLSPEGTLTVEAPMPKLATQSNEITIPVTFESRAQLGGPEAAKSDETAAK

SMILES | Activity [1] | IC50 [2] | Activity [3] | Activity [4] | IC50 [5] | Activity [6] | Activity [7] | IC50 [8] | Activity [9] | Activity [10] | Activity [11] | Activity [12] | Activity [13] | Activity [14] | Activity [15] | Activity [16] | Activity [17] | Activity [18] | Activity [19] | IC50 [21] | other results
COc1ccc(C(=O)Nc2ccc(N(C)S(C)(=O)=O)c(OCc3cc(OC)ccc3OC)c2)cc1 | Non-Toxic | 3.05 nM | Non-Toxic | Toxic | 1.57 nM | Non-Toxic | Non-Toxic | 1.85 nM | Non-Toxic | Non-Toxic | Toxic | Non-Toxic | Non-Toxic | Toxic | Non-Toxic | Non-Toxic | Non-Toxic | Non-Toxic | Non-Toxic | 3.13 nM | Activity [20]: Non-Toxic; Activity [22]: Non-Toxic
CS(=O)(=O)Nc1ccc([N+](=O)[O-])cc1Oc1ccccc1 [NIMESULIDE] |  |  |  |  |  |  |  |  |  |  |  |  |  |  |  |  |  |  |  |  | pKa [23]: 5.93
CCS(=O)(=O)Nc1ccc(NC(=O)c2ccc(OC)cc2)cc1OCc1cc(OC)ccc1OC |  | 6.74 nM |  |  | 6.39 nM |  |  | 4.87 nM |  |  |  |  |  | Non-Toxic |  |  |  |  |  | 11.9 nM | Activity [24]: Non-Toxic; Activity [25]: Non-Toxic
CCS(=O)(=O)N(C)c1ccc(NC(=O)c2ccc(OC)cc2)cc1OCc1cc(OC)ccc1OC | Non-Toxic | 7.83 nM | Non-Toxic | Toxic | 6.97 nM | Non-Toxic | Non-Toxic | 5.71 nM | Non-Toxic | Non-Toxic | Toxic | Non-Toxic | Non-Toxic | Toxic | Non-Toxic | Non-Toxic | Non-Toxic | Non-Toxic | Non-Toxic | 8.21 nM | Activity [20]: Non-Toxic; Activity [22]: Non-Toxic
C[C@]12CCC(=O)C[C@@H]1CC[C@@H]1[C@@H]2CC[C@]2(C)[C@@H](O)CC[C@@H]12 |  |  |  |  |  |  |  |  |  |  |  |  |  |  |  |  |  |  |  |  | inhibition [26]: inactive
